CXCR6 block – CXCR6 receptor inhibitors, primary screen, cell-based, beta-arrestin, luminescence, CHO-K1 PathHunter, 1536-well; 0.36% of 360,000 active; C-X-C chemokine receptor type 6 (Homo sapiens), O00574; inhibition, % at 20 µM; in the data active = inhibition above about 34%, passing the limit was not always enough;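 also: antagonist mode with CXCL16 agonist at 10 nM final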
EBI2 block – EBI2 receptor antagonists, beta-arrestin recruitment, primary screen, cell-based, luminescence, 7a,25-OHC stimulation, uHTS; G-protein coupled receptor 183 (Homo sapiens), P32249; 7a,25-OHC stimulated; inhibition, % at 5 µM; 0.81% of 360,000 active; AID 651636, 2012; in the data active = inhibition above about 38%;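 also: enzyme fragment complementation signal reports receptor beta-arrestin coupling in cells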
CCR6 antagonist – CCR6 receptor antagonists, primary screen, cell-based, CHO-K1, luminescence, beta-arrestin, uHTS; C-C chemokine receptor type 6 (Homo sapiens), P51684; inhibition, % at 20 µM; CHO-K1 CCR6 PathHunter beta-arrestin, CCL20-stimulated; 0.49% of 340,000 active;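 active = compounds whose inhibition of the agonist-driven luminescence signal at 20 µM reaches about 50%, limit read from the data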;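 also: cells stimulated with CCL20 at 14 nM final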
m5-HT2A agonist – mouse Htr2a agonists via beta-arrestin recruitment, primary screen, cell-based, luminescence; 5-hydroxytryptamine receptor 2A (Mus musculus), P35363; CHO-K1 mHTR2A beta-arrestin complementation; percent of 30 µM serotonin response; activation, % at 7.6 µM; 0.66% of 360,000 active; AID 624169, 2012;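 active = activation above a run cutoff, the mean activation of all tested compounds plus 3 SD, cut at about 14% in these data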
APJ antagonist – antagonists of human apelin receptor APJ, primary screen, CHO-K1 cells, beta-arrestin complementation, luminescence | P35414 | inhibition, % at 20 µM | 0.32% of 330,000 active;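 active = inhibition above about 40% at 20 µM, limit read from the data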;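 also: cells challenged with 10 nM apelin-13 agonist together with compound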
Target sequence (P35414 whole entry, looked up): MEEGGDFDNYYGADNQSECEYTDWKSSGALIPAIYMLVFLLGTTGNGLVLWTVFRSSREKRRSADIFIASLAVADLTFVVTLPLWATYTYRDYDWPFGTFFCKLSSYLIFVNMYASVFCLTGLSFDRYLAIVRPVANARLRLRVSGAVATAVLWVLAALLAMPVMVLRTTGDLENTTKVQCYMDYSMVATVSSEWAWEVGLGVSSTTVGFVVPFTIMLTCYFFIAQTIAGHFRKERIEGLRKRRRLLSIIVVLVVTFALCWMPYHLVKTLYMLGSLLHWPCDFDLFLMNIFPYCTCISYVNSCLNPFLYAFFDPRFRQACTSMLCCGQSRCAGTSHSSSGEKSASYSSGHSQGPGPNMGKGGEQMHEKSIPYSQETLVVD
APJ ag – agonists of human apelin receptor APJ, primary screen, CHO-K1 cells, PathHunter beta-arrestin, luminescence. P35414. 0% DMSO wells, 100% apelin. activation, % at 20 µM. 0.11% of 330,000 active. AID 2520, 2010;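 active = activation more than six SD over the plate average, tested at 20 µM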
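Material: engineered CHO-K1 APJ arrestin reporter cells; amount: 1000 CHO-K1 reporter cells seeded per well; incubation: compound stimulation 90 min at 25 °C, detection 60 min; signal: luminescent beta-gal fragment complementation, chemiluminescent substrate; read-out basis: APJ agonist activity; controls: DMSO-only wells as negative, 10 nM Apelin-13 as positive control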
APJ antag confirm – APJ antagonists blocking beta-arrestin recruitment, confirmation, cell-based, luminescence, single concentration, uHTS hits. shares compounds with APJ antagonist. antagonist mode. inhibition, % at 20 µM. 66% of 950 active; in the data active = inhibition above about 50%
Each line names hits and unclear results; the compound was inactive in the other large screens (follow-up assays come after a bar, where shown). This is a sample that favours compounds with a hit; in the whole collection about 2.1% have one here.

CC(=O)c1ccc(NC(=O)CCC(=O)OCC(=O)c2cccc([N+](=O)[O-])c2)cc1	CCR6 antagonist 55, APJ antagonist 43 | APJ antag confirm 77
CCN(c1ccccc1)S(=O)(=O)c1cccc(C(=O)NCC2(N(C)C)CCCCC2)c1	none
C=CCNC(=S)N/N=C(\C)c1ccccn1	APJ antagonist 66.9 | APJ antag confirm inactive
Cc1ccc(S(=O)(=O)N2C[C@@H]3[C@H]4CC[C@H](C4)[C@@H]3[C@@H](C)[C@H]2c2ccn(Cc3ccccc3)c2)cc1	none (no result: APJ antagonist, APJ ag)
CC(=O)c1ccc(OCCCC(=O)Nc2cccc(S(=O)(=O)N3CCCCC3)c2)cc1	none
Cc1ccc(NC(=O)CCC(=O)OCC(=O)c2ccc(Oc3ccc([N+](=O)[O-])cc3)cc2)cc1	none
COc1cc(/C=C/c2sc3ccccc3[n+]2CCCS(=O)(=O)[O-])ccc1O	CXCR6 block 51.1, CCR6 antagonist 54.8, APJ antagonist 50.9 | APJ antag confirm 99.6
O=C(Cc1n[nH]c(=O)c2ccccc12)N1CCN(S(=O)(=O)c2ccc(F)c(Cl)c2)CC1	none
O=[N+]([O-])c1ccc(O)c(/C=N/Nc2ccc(Cl)nn2)c1	CXCR6 block 79, EBI2 block 77, CCR6 antagonist 90, APJ antagonist 55 | APJ antag confirm 81
CC(C)c1nc(C#N)c(NN)o1	APJ antagonist 42.3 | APJ antag confirm 66.3
CCN(c1ccccc1)S(=O)(=O)c1ccc(Cl)c(NC(=O)CN2C(=O)NC3(CCCC3)C2=O)c1	APJ antagonist 40.7 | APJ antag confirm 65.6
Cc1ccc(OCC(=O)NNC(=O)C2CSC3(C)CCC(=O)N23)cc1C (stereo not drawn)	none
Nc1nc(-c2ccc(Cl)cc2)c(N=Nc2ccc(S(=O)(=O)N3CCOCC3)cc2)s1	CXCR6 block 51.4, CCR6 antagonist 71.3, APJ antagonist 48.8 | APJ antag confirm 89.0
COc1ccc(S(=O)(=O)N2CCC(C(=O)NCC3CC3)CC2)cc1	none
COc1cc(/C=C2\SC(=S)N(Nc3ncc(C(F)(F)F)cc3Cl)C2=O)ccc1O	CXCR6 block 60, CCR6 antagonist 68, APJ antagonist 51 | APJ antag confirm 105
COC(=O)[C@@H](Cc1ccccc1)NC(=O)[C@H]1O[C@@H](n2cnc3c(N)ncnc32)[C@H](O)[C@@H]1O	none (no result: CCR6 antagonist, APJ antagonist, APJ ag)
CC(=O)Nc1ccc(NC(=O)C2(C)CC2(Cl)Cl)cc1 (stereo not drawn)	APJ antagonist 91.4 | APJ antag confirm inactive
CCN(C(=O)Cn1nc(C(=O)O)c2ccccc2c1=O)C1CCCCC1	none
COc1cc([N+](=O)[O-])cc(/C=N/NC(=O)C(O)(c2ccccc2)c2ccccc2)c1O	APJ antagonist 46.9 | APJ antag confirm inactive
COc1ccccc1NS(=O)(=O)c1cc([N+](=O)[O-])ccc1N/N=C/c1c[nH]c2ccccc12	EBI2 block 54.3, CCR6 antagonist 50.0, APJ antagonist 56.1 | APJ antag confirm 90.7
Cc1nn(CCCC(=O)Nc2cc(Oc3ccccc3)cc([N+](=O)[O-])c2)c(C)c1[N+](=O)[O-]	none
Cc1ccc2c(c1)cc1c(=O)n(CC(=O)N3CCCC3)nc(C)n12	none
CCOc1ccc2c(c1)c1nnc(SCC(=O)NC3CC3)nc1n2C	none
CCN(CC)CCCn1c2c(c(SCC(=O)Nc3cc(OC)cc(OC)c3)nc1=O)CCC2	APJ antagonist 55.1 | APJ antag confirm inactive
COc1ccc(Cn2nnnc2C(c2cc(OC)ccc2OC)N2CCC(C(N)=O)CC2)cc1 (stereo not drawn)	APJ antagonist 42.9 | APJ antag confirm inactive
CCOC(=O)C1CCCN(c2c(NCCN(CC)c3ccccc3)c(=O)c2=O)C1 (stereo not drawn)	APJ antagonist 40 | APJ antag confirm inactive
O=C(c1cc2c(s1)-c1ccccc1OC2)N1CCc2ccccc2C1	none
O=C(O)CCCC(=O)NCc1c(Cl)cccc1Sc1ccc(Cl)cc1	none
COc1cc(NS(=O)(=O)c2ccc(C)cc2)c2ncccc2c1	EBI2 block 75.3, APJ antagonist 71.8 | APJ antag confirm 63.2
C=CC[C@]12CCc3ccccc3C1N(c1ccc(C(=O)OCC)cc1)C2=O (stereo partly drawn)	none
COc1cc(/C=C2\SC(=S)N(NC(=O)c3ccc(O)cc3)C2=O)ccc1O	CXCR6 block 42, CCR6 antagonist 59, APJ antagonist 56 | APJ antag confirm 92
Cc1c(Br)cnn1C(C)C(=O)N1CCN(c2ccc(F)cc2)CC1 (stereo not drawn)	none
O=[N+]([O-])c1ccc(O)c(/C=N/NC2=NS(=O)(=O)c3ccccc32)c1	none
O=C(Nc1cccnc1Cl)c1ccc(=O)oc1	none
COc1ncnc2c1ncn2CC1COC(C)(C)O1 (stereo not drawn)	none
O=C(NN1C(=O)/C(=C/c2ccc(O)c(O)c2)SC1=S)c1ccccc1	CXCR6 block 52, CCR6 antagonist 64, APJ antagonist 48 | APJ antag confirm 106
CC1CN(C(=O)c2cccc(S(=O)(=O)N3CCN(c4ccccc4)CC3)c2)CC(C)O1 (stereo not drawn)	none
COc1cc(C=C2CN(C)C(=O)C2=O)ccc1O	none (no result: CCR6 antagonist, APJ antagonist, APJ ag)
COc1cc(/C=C2\SC(=S)N(C(Cc3ccccc3)C(=O)O)C2=O)ccc1O (stereo not drawn)	APJ antagonist 48 | APJ antag confirm 82
NC(N)=N/N=C(\N=Nc1ccccc1)c1cccc2cccnc12	none (no result: APJ antagonist, APJ ag)
CCOc1ccccc1OCCC(=O)OCC(=O)Nc1c(C)nn(-c2ccccc2)c1C	none
CCOC(=O)c1ccc(N2N=C(C)/C(=C/C=C/c3ccco3)C2=O)cc1	none
Cc1ccc(N=C2C(=O)Nc3ccccc32)cc1	CCR6 antagonist 56.5, APJ antagonist 40.5 | APJ antag confirm 77.5
N=C1/C(=C/c2ccc(-c3cccc(C(=O)O)c3)o2)C(=O)N=C2SC=C(c3ccccc3)N12	CCR6 antagonist 56.6, APJ antagonist 40.1 | APJ antag confirm 53.0
Cc1ccc2cccc(N)c2n1	APJ antagonist 41.2 | APJ antag confirm inactive
CCn1nc(C)cc1-c1nnc(Sc2ncc([N+](=O)[O-])s2)n1C	CXCR6 block 84, CCR6 antagonist 97, APJ antagonist 57 | APJ antag confirm 65
O=C(NCc1cc(F)ccc1F)C1CCC(=O)N(C2CCCCCC2)C1 (stereo not drawn)	none
O=C1Nc2ccccc2C1=Nc1ccc(Br)cc1	CXCR6 block 42.3, CCR6 antagonist 68.8, APJ antagonist 63.0 | APJ antag confirm 146.8
Cc1nc(C(=O)Nc2cc(F)cc(Cl)c2)sc1C1(C)CC(c2ccccc2)=NO1 (stereo not drawn)	none
Cc1ccc(C(=O)COC(=O)CCC(=O)Nc2ccccc2Cl)cc1[N+](=O)[O-]	APJ antagonist 44 | APJ antag confirm 75
COc1cc([N+](=O)[O-])ccc1NC(=O)CN1C(=O)NC2(CCCCC2C)C1=O (stereo not drawn)	none (no result: APJ antagonist, APJ ag)
CCN(CC)CCSc1nnc(Nc2ccccc2)n1-c1ccccc1	APJ antagonist 51 | APJ antag confirm inactive
